Measured values: ChEMBL document CHEMBL4346747, “Alkynamide phthalazinones as a new class of TbrPDEB1 inhibitors” (Bioorg Med Chem, 2019)
pIC50, pKi: −log10 of the molar value.

How the values were obtained:
Trypanosoma brucei [1] = test: Antitrypanosomal activity against suramin sensitive Trypanosoma brucei Squib427 trypomastigotes assessed as reduction in parasitic cell viability measured after 72 hrs by resazurin dye based fluorimetric analysis; format: functional, organism-based; details: Squib427, 72 h; for IC50: read-out: pIC50 (converted); for pIC50: read-out: IC50
Method in brief: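 Suramin-sensitive Squib-427 trypomastigotes cultured in HMI-9 with 10% heat-inactivated FCS at 37 °C, 5% CO2. About 1.5 × 10^4 parasites per well, five concentrations (64, 16, 4, 1, 0.25 μM), DMSO ≤0.5%, 72 h at 37 °C. Resazurin added, fluorescence read 24 h later (ex 550/em 590 nm) as % viability reduction vs control. Suramin reference; duplicate experiments, mean ± S.E.M.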

[2] = Cytotoxicity against human MRC5 SV2 cells assessed as reduction in cell viability measured after 72 hrs by resazurin dye based fluorimetric analysis
[3] = biological target: T1, Class 1 phosphodiesterase PDEB1 (Trypanosoma brucei, UniProt Q8WQX9); test: Inhibition of Trypanosoma brucei PDEB1 catalytic domain (565 to 918 residues) expressed in Escherichia coli BL21 incubated for 20 mins using cAMP as substrate by PDELight HTS cAMP phosphodiesterase Kit based luminometry
T1 sequence (Q8WQX9 whole entry): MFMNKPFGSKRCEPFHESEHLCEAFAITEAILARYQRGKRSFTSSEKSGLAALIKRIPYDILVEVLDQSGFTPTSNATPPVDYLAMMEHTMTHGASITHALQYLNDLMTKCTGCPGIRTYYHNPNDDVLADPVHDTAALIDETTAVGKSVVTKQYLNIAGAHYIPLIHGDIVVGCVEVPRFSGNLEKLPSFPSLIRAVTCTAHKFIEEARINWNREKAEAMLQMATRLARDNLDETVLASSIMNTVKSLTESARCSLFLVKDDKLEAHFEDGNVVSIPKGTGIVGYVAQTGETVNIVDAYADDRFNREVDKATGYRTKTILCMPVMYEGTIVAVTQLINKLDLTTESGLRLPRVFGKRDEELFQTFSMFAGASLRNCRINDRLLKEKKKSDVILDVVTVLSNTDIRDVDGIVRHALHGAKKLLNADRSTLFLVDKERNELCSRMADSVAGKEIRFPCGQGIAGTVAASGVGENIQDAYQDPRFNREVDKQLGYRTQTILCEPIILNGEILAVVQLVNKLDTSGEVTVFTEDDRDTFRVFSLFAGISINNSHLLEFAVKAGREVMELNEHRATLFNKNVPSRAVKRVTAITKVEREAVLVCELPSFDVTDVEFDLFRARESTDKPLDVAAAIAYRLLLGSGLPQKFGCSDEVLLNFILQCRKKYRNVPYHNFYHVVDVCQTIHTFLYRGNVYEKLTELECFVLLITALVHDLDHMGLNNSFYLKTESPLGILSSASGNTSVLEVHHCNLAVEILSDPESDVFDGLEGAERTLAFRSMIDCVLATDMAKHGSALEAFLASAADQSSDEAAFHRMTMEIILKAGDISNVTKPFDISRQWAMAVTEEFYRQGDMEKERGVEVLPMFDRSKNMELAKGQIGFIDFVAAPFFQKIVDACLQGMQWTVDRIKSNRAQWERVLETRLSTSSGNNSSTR

[4] = Cytotoxicity against human MRC5 SV2 cells assessed as reduction in cell viability at 64 uM measured after 72 hrs by resazurin dye based fluorimetric analysis
[5] = biological target: 3',5'-cyclic-AMP phosphodiesterase 4B (Homo sapiens, UniProt Q07343); test: Inhibition of human PDE4B catalytic domain incubated for 20 mins using cAMP as substrate by PDELight HTS cAMP phosphodiesterase Kit based luminometry
Trypanosoma brucei [6] = test: Antitrypanosomal activity against bloodstream of Trypanosoma brucei trypanosomes assessed as increase in intracellular cAMP level at 3.2 uM measured per 5x10^6 cells after 4 hrs by direct cAMP enzyme immunoassay kit based ELISA (reference value: 6.66 pmol); format: functional
Trypanosoma brucei [7] = test: Antitrypanosomal activity against bloodstream of Trypanosoma brucei trypanosomes assessed as increase in intracellular cAMP level at 8 uM measured per 5x10^6 cells after 4 hrs by direct cAMP enzyme immunoassay kit based ELISA (reference value: 6.66 pmol); format: functional

3',5'-cyclic-AMP phosphodiesterase 4B, sequence (Q07343 whole entry, the tested form may be a part): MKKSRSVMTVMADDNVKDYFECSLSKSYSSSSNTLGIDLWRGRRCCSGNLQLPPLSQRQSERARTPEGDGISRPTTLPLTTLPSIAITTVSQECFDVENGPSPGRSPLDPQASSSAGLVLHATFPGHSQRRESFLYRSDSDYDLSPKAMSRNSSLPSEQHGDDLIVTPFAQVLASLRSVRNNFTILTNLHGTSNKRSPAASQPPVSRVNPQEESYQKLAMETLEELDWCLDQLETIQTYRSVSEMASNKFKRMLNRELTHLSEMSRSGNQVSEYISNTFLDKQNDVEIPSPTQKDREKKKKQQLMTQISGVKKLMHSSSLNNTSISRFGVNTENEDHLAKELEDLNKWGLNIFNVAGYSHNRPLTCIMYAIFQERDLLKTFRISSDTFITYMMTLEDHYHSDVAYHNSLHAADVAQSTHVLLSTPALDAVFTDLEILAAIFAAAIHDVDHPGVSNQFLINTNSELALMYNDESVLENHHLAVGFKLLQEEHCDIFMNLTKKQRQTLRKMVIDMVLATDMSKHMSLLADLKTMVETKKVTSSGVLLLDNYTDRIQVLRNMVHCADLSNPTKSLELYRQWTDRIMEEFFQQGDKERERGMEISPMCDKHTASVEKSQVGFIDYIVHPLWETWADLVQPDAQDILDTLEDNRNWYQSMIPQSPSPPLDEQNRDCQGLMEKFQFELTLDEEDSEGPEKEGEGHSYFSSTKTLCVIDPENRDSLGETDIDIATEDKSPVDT

pKi [3] | SMILES | also measured
 | COc1ccc(C2=NN(C(C)C)C(=O)[C@@H]3CC=CC[C@H]23)cc1-c1ccc(C(=O)NCC(N)=O)cc1 | IC50 (Trypanosoma brucei [1]): 6310 nM; CC50 at 72 h [2]: 31600 nM
 | COc1ccc(C2=NN(C3CCCCCC3)C(=O)[C@@H]3CC=CC[C@H]23)cc1-c1ccc(C(=O)NCC(N)=O)cc1 | IC50 (Trypanosoma brucei [1]): 5010 nM; CC50 at 72 h [2]: 39800 nM
5.80 | COc1ccc(C2=NN(C3CCCCCC3)C(=O)[C@@H]3CC=CC[C@H]23)cc1-c1ccc2c(c1)CNC2=O | 
< 5.00 | COc1ccc(C2=NN(C(C)C)C(=O)[C@@H]3CC=CC[C@H]23)cc1N1CC(C(N)=O)C1 | 
6.10 | COc1ccc(C2=NN(C3CCCCCC3)C(=O)[C@@H]3CC=CC[C@H]23)cc1-c1ccc(C(=O)NCC(N)=O)c(F)c1 | 
5.90 | COCCN1Cc2cc(-c3cc(C4=NN(C5CCCCCC5)C(=O)[C@@H]5CC=CC[C@H]45)ccc3OC)ccc2C1=O (relative stereo) | 
< 5.00 | COc1ccc(C2=NN(C3CCCCCC3)C(=O)[C@@H]3CC=CC[C@H]23)cc1C#Cc1cnco1 (relative stereo) | 
5.40 | C#Cc1cc(C2=NN(C3CCCCCC3)C(=O)[C@@H]3CC=CC[C@H]23)ccc1OC (relative stereo) | 
< 5.00 | CCCCNC(=O)c1ccc(-c2cc(C3=NN(C(C)C)C(=O)[C@@H]4CC=CC[C@H]34)ccc2OC)s1 (relative stereo) | 
< 5.00 | COc1ccc(C2=NN(C(C)C)C(=O)[C@@H]3CC=CC[C@H]23)cc1-c1ccc(C(=O)NCc2ccco2)s1 (relative stereo) | 
6.30 | COc1ccc(C2=NN(C3CCCCCC3)C(=O)[C@@H]3CC=CC[C@H]23)cc1C#CC(=O)NCc1ccco1 (relative stereo) | Activity [4]: Non-Toxic; pKi [5]: 6.40; pIC50 (Trypanosoma brucei [1]): 6.22; IC50 (Trypanosoma brucei [1]): 631 nM; CC50 at 72 h [2]: 50100 nM
 | COc1ccc(C2=NN(C3CCCCCC3)C(=O)[C@@H]3CC=CC[C@H]23)cc1C#CC(N)=O (relative stereo) | IC50 (Trypanosoma brucei [1]): 1000 nM; CC50 at 72 h [2]: 10000 nM; Activity (Trypanosoma brucei [6]): 19.8 pmol; Activity (Trypanosoma brucei [7]): 311 pmol
6.00 | COc1ccc(C2=NN(C3CCCCCC3)C(=O)[C@@H]3CC=CC[C@H]23)cc1C#CC(=O)N1CCOCC1 (relative stereo) | 
< 5.00 | COc1ccc(C2=NN(C3CCCCCC3)C(=O)[C@@H]3CC=CC[C@H]23)cc1-c1ccc(C(=O)NCC(N)=O)cc1C (relative stereo) | 
6.20 | COc1ccc(C2=NN(C3CCCCCC3)C(=O)[C@@H]3CC=CC[C@H]23)cc1C#CC(=O)NCC(N)=O (relative stereo) | IC50 (Trypanosoma brucei [1]): 3980 nM; CC50 at 72 h [2]: 3980 nM
5.00 | COc1ccc(C2=NN(C(C)C)C(=O)[C@@H]3CC=CC[C@H]23)cc1-c1ccc(C(N)=O)s1 (relative stereo) | 
6.40 | CCCCNC(=O)C#Cc1cc(C2=NN(C3CCCCCC3)C(=O)[C@@H]3CC=CC[C@H]23)ccc1OC (relative stereo) | Activity [4]: Non-Toxic; pKi [5]: 6.20; pIC50 (Trypanosoma brucei [1]): 6.22; IC50 (Trypanosoma brucei [1]): 631 nM; CC50 at 72 h [2]: > 63100 nM
6.10 | COCCNC(=O)C#Cc1cc(C2=NN(C3CCCCCC3)C(=O)[C@@H]3CC=CC[C@H]23)ccc1OC (relative stereo) | pKi [5]: 5.80; IC50 (Trypanosoma brucei [1]): > 63100 nM; CC50 at 72 h [2]: > 63100 nM
< 5.00 | COCCNC(=O)c1ccc(-c2cc(C3=NN(C(C)C)C(=O)[C@@H]4CC=CC[C@H]34)ccc2OC)s1 (relative stereo) | 
< 5.00 | CCCCNC(=O)C1CN(c2cc(C3=NN(C(C)C)C(=O)[C@@H]4CC=CC[C@H]34)ccc2OC)C1 (relative stereo) | 
< 5.00 | COc1ccc(C2=NN(C(C)C)C(=O)[C@@H]3CC=CC[C@H]23)cc1-c1ccc(C(=O)NCC(N)=O)s1 (relative stereo) | 
5.20 | COc1cc(-c2cc(C3=NN(C4CCCCCC4)C(=O)[C@@H]4CC=CC[C@H]34)ccc2OC)ccc1C(=O)NCC(N)=O (relative stereo) | 
< 5.00 | COc1ccc(C2=NN(C(C)C)C(=O)[C@@H]3CC=CC[C@H]23)cc1N1CC(C(=O)NCC(N)=O)C1 (relative stereo) | 
5.90 | COc1ccc(C2=NN(C3CCCCCC3)C(=O)[C@@H]3CC=CC[C@H]23)cc1-c1ccc2c(c1)CN(CC(N)=O)C2=O (relative stereo) | 
5.70 | COc1ccc(C2=NN(C3CCCCCC3)C(=O)[C@@H]3CC=CC[C@H]23)cc1-c1ccc(C(=O)NCC(N)=O)cc1F (relative stereo) | 
5.10 | COc1cc(C(=O)NCC(N)=O)ccc1-c1cc(C2=NN(C3CCCCCC3)C(=O)[C@@H]3CC=CC[C@H]23)ccc1OC (relative stereo) | 
< 5.00 | COc1ccc(C2=NN(C(C)C)C(=O)[C@@H]3CC=CC[C@H]23)cc1N1CC(C(=O)NCc2ccco2)C1 (relative stereo) | 
5.70 | COc1ccc(C2=NN(C3CCCCCC3)C(=O)[C@@H]3CC=CC[C@H]23)cc1-c1ccc(C(=O)NCC(N)=O)c(C)c1 (relative stereo) | 
